From ChEMBL document CHEMBL2434855, “Aggrecanase-2 inhibitors based on the acylthiosemicarbazide zinc-binding group” (Eur J Med Chem, 2013)

Experiments:
[1] = target: T1, A disintegrin and metalloproteinase with thrombospondin motifs 5 (Homo sapiens) (UniProt Q9UNA0); experiment: Inhibition of human recombinant ADAMTS-5 using bovine articular aggrecan as substrate incubated 20 mins prior to substrate addition measured after 48 hrs by spectrophotometry
T1 sequence (whole entry): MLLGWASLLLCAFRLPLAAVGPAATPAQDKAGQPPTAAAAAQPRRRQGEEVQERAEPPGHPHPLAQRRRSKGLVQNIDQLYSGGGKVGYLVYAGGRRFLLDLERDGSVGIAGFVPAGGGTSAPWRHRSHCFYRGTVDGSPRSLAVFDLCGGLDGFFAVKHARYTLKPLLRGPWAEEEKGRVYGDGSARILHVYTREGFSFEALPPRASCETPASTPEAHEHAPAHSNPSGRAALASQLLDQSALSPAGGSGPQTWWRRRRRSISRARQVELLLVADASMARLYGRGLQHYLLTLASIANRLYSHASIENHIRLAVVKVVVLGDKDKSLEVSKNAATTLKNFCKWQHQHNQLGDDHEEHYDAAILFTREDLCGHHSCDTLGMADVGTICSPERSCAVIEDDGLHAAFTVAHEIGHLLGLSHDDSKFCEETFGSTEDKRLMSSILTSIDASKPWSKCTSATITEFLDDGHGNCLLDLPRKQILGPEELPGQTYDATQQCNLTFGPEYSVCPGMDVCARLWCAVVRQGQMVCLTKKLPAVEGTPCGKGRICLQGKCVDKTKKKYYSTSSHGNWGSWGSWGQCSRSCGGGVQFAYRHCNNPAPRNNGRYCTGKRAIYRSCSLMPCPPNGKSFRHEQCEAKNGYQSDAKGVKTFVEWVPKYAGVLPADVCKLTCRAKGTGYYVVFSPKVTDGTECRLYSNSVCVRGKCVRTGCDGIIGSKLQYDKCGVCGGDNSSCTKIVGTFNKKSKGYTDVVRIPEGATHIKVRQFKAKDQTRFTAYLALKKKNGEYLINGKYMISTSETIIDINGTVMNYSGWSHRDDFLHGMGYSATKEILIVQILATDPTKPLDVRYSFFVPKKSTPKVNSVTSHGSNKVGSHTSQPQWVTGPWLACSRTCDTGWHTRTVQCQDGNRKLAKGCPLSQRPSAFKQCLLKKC
In short: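 ADAMTS-5 (3.4 µL of 600 nM stock) was pre-incubated 20 min at 37 °C with compound or 4% DMSO vehicle in Tris/NaCl/CaCl₂/Brij35, pH 7.5. Bovine articular aggrecan (50 µg/mL final) was added for 48 h at 37 °C, then stopped with EDTA. Samples were bound to PVDF and digested with chondroitinase ABC and keratanase. The ARGSVIL neoepitope was detected by BC-3 ELISA with TMB, read at 450 nm.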

[2] = target: T2, Interstitial collagenase (Homo sapiens) (UniProt P03956); experiment: Inhibition of human MMP-1 using DNP-Pro-Cha-Gly-Cys(Me)-His-Ala-Lys(n-Me-Abz)-NH2 as substrate at 10 uM after 40 mins
T2 sequence (whole entry): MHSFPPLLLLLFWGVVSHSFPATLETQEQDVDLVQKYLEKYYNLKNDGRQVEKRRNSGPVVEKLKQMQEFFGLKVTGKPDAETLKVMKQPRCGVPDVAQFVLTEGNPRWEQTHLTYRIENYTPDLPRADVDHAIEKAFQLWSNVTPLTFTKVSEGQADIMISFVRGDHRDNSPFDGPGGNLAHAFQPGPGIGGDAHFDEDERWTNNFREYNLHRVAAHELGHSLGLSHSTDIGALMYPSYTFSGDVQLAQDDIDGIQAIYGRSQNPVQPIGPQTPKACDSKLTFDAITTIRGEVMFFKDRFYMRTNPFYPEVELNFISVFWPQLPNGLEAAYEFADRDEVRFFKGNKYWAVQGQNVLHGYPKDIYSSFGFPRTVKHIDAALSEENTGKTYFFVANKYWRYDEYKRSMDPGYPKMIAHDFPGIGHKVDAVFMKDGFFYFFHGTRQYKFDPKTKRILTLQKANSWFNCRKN

[3] = target: T3, Matrix metalloproteinase-9 (Homo sapiens, UniProt P14780); experiment: Inhibition of human MMP-9 using NFF-2 as substrate at 10 uM after 90 mins
T3 sequence (P14780 whole entry): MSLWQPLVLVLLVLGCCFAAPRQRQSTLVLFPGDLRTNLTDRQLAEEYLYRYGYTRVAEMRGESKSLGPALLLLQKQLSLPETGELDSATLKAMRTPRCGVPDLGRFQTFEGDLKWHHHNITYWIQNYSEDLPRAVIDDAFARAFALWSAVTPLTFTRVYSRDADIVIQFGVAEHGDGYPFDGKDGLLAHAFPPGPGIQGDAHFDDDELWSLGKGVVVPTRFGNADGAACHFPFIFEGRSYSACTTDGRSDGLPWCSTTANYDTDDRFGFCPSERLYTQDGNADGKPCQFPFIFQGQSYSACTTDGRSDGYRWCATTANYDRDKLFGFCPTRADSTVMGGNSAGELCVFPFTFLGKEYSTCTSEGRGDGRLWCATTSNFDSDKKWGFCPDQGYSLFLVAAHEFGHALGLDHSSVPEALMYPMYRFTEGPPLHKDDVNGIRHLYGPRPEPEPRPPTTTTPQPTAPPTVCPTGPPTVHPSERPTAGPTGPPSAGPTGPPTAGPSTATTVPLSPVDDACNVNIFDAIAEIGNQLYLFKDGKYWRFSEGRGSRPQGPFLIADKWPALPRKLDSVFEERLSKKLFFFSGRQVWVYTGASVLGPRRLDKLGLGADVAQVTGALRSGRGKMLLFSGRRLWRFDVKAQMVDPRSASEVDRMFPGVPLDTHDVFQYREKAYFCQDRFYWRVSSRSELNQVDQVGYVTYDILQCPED

[4] = target: Macrophage metalloelastase (Homo sapiens, UniProt P39900); experiment: Inhibition of human MMP-12 after 60 mins
Macrophage metalloelastase, sequence (P39900 whole entry): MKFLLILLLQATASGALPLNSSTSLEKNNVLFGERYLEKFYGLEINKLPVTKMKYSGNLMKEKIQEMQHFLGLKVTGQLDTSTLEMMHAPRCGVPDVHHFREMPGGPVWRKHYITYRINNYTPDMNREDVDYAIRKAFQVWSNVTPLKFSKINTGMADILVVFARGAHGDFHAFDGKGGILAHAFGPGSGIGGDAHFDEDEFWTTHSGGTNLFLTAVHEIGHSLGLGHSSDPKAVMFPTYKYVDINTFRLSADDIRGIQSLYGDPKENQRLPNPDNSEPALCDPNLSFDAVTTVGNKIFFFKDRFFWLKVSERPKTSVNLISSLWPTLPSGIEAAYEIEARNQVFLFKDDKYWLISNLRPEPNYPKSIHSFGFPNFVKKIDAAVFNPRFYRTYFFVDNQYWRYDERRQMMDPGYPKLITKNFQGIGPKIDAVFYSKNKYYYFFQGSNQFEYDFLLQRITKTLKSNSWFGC

Collagenase 3 = Collagenase 3 (Homo sapiens, UniProt P45452); experiment: Inhibition of human MMP-13 after 10 mins
[5] = target: T4, Disintegrin and metalloproteinase domain-containing protein 17 (Homo sapiens, UniProt P78536); experiment: Inhibition of human TACE after 5 mins
T4 sequence (P78536 whole entry, the tested form may be a part): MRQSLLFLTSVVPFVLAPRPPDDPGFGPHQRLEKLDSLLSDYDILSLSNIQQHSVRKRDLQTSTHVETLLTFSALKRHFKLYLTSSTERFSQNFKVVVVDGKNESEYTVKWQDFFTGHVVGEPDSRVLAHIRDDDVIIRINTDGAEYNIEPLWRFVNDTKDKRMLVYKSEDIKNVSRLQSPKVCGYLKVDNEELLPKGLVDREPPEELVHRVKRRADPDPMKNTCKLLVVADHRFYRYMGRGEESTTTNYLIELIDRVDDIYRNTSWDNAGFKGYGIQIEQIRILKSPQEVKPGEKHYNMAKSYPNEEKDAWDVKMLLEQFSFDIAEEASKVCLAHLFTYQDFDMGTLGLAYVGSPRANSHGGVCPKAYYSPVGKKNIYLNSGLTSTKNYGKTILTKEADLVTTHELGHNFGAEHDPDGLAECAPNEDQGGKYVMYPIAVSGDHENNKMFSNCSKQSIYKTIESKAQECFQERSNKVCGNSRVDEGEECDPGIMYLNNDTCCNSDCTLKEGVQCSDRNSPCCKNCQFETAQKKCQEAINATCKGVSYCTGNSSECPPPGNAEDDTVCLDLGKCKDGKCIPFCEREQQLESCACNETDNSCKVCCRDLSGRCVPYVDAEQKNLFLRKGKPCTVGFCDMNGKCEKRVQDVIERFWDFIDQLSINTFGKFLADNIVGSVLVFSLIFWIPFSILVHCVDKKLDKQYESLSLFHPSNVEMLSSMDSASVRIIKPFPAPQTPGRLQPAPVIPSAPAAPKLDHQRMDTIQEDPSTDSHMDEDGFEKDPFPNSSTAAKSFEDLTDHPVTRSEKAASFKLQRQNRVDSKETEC

Neutrophil collagenase = Neutrophil collagenase (Homo sapiens, UniProt P22894); experiment: Inhibition of human MMP-8 using Mca-Pro-Cha-Gly-Nva-His-Ala-Dpa-NH2 as substrate after 120 mins
Neutrophil collagenase, sequence (P22894 whole entry): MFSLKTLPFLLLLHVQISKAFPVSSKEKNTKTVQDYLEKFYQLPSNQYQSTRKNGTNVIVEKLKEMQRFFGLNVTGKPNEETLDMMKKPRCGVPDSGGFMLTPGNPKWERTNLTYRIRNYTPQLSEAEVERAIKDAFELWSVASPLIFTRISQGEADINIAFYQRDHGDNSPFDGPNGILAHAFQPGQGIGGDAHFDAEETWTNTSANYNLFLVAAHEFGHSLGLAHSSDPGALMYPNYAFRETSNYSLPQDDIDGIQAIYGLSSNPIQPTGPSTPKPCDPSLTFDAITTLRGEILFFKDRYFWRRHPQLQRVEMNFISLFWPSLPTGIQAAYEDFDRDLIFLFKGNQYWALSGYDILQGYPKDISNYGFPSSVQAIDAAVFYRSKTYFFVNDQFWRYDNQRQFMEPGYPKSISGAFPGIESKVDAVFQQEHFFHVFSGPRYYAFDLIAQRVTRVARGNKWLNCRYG

Stromelysin-1 = Stromelysin-1 (Homo sapiens, UniProt P08254); experiment: Inhibition of human MMP-3 using NFF-2 as substrate after 30 mins
Stromelysin-1, sequence (P08254 whole entry): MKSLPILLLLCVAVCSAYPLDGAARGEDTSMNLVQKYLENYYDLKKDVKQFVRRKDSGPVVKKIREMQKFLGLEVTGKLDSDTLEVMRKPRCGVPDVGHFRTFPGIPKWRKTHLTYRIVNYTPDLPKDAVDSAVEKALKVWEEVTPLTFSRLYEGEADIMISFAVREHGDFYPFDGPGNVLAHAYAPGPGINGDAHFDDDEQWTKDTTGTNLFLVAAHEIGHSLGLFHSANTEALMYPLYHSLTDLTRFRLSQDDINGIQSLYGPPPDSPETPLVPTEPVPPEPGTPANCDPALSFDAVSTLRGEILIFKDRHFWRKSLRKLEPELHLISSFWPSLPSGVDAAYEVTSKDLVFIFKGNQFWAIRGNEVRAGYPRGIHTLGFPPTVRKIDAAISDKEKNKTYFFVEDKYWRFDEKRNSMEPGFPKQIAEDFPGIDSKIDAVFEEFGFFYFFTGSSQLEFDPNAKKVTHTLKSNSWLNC

[6] = target: 72 kDa type IV collagenase (Homo sapiens, UniProt P08253); experiment: Inhibition of human MMP-2 using NFF-2 as substrate after 90 mins
72 kDa type IV collagenase, sequence (P08253 whole entry): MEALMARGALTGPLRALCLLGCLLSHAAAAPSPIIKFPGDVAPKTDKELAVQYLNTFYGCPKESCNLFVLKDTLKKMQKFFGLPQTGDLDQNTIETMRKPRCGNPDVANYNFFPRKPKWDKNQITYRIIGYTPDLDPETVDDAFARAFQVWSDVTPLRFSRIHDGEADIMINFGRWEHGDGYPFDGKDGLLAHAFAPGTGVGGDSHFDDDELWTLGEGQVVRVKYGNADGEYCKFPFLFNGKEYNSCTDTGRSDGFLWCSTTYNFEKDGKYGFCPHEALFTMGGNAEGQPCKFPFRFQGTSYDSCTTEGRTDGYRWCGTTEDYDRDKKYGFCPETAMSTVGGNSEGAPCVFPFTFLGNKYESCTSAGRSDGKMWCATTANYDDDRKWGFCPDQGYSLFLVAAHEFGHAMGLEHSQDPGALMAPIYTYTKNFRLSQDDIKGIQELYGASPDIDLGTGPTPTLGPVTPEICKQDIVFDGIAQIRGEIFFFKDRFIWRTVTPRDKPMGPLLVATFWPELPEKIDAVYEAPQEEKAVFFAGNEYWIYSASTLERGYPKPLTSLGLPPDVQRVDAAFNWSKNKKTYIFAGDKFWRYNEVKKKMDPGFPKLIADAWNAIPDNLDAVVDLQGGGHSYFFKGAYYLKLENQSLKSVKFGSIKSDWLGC

Matrilysin = target: T5, Matrilysin (Homo sapiens, UniProt P09237); experiment: Inhibition of human MMP-7 after 45 mins
T5 sequence (P09237 whole entry): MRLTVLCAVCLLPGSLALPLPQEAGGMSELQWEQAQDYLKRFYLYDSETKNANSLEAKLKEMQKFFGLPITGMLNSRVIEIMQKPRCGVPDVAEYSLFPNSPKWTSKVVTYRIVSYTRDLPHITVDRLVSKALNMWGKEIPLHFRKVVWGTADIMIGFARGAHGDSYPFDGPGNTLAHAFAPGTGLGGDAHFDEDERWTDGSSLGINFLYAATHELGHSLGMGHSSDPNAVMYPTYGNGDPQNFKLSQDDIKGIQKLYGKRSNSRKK

[7] = target: T4, Disintegrin and metalloproteinase domain-containing protein 17; experiment: Inhibition of human TACE at 10 uM after 5 mins
[8] = target: T3, Matrix metalloproteinase-9; experiment: Inhibition of human MMP-9 using NFF-2 as substrate after 90 mins
Interstitial collagenase = target: T6, Interstitial collagenase (Homo sapiens, UniProt P03956); experiment: Inhibition of human MMP-1 using DNP-Pro-Cha-Gly-Cys(Me)-His-Ala-Lys(n-Me-Abz)-NH2 as substrate after 40 mins
T6 sequence (P03956 whole entry): T2 sequence (whole entry)

Compound: O=C(COc1ccc(Cl)cc1)NNC(=S)NCCCCC1CCCCC1
- inhibition [1]: Dose-dependent effect
- inhibition [2]: < 10%
- inhibition [3]: < 10%
- IC50 [4]: > 100 µM
- IC50 (Collagenase 3): > 100 µM
- IC50 [5]: > 10 µM
- IC50 (Neutrophil collagenase): 47 µM
- IC50 (Stromelysin-1): > 10 µM
- IC50 [6]: > 10 µM
- IC50 (Matrilysin): > 100 µM
- inhibition [7]: < 10%
- IC50 [8]: > 10 µM
- IC50 (Interstitial collagenase): > 10 µM
